Assay [1] in a line: reducers of endogenous Her2 protein level, primary screen, SKBR3 breast tumor cells, AlphaScreen, ATP viability (AID 461;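 active = Her2 level under about 52% in both replicate screens, with viability over 70% of control, limit read from the data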;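 as to Her2 level: lower value means less Her2 protein in the cells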;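 as to viability: percent of carrier control wells set as 100% viability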). To be noted: 18-24 h, measured here: SKBR3 viability, ATP luminescence, at 10 µM. A general note: In Alpha technology, singlet oxygen from a donor bead excites a nearby acceptor bead.
For assay [2], the target named is Receptor tyrosine-protein kinase erbB-2 (Homo sapiens) (UniProt P04626). Described as above. The note with it: 18-24 h, at 10 µM, stronger effect = lower value.
A short description of assay [3]: SK-BR-3 cell growth inhibitors, pilot screen, 24 h, human (AID 572;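 active = viability at or below 10% of carrier control in both of two separate runs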;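 also: compound exposure lasted between 18 and 24 h rather than exactly 24 h; 100% = carrier-treated control wells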). To be noted: SK-BR-3 viability, CellTiter-Glo luminescence, at 10 µM, stronger effect = lower value. For orientation: In ATP-based viability assays light output follows the ATP content of the culture.
Assay [4] in a line: HUVEC growth inhibition – cell-based, human, primary screen (AID 575;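 active = viability at or below 30% in both replicate assays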;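 also: 100% = median of untreated cell wells with 0.1% DMSO on each plate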). To be noted: HUVEC proliferation, CellTiter-Glo luminescence, 72 h; at 10 µM; stronger effect = lower value. The procedure, abridged:
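System: primary human umbilical vein endothelial cells; Quantity: 1250 endothelial cells in each well; Buffer or medium: supplemented EBM, 2% fetal bovine serum; Doses: one dose, 10 µM final, 0.1% DMSO; Incubation: 72 h compound incubation; Technique: ATP-based CellTiter-Glo luminescent read; Evaluation: percent of median DMSO-control luminescence; Controls: vehicle and MePR control wells.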

A short description of assay [5]: growth inhibitors of H69AR lung tumor, primary screen, human, duplicate replicates (AID 580).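 Also: 100% = mean luminescence of untreated wells and 0% = no signal.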 To be noted: H69AR lung tumor cells viability, ATP luminescence, 72 h; at 10 µM; stronger effect = lower value.
Assay [6] is described as follows: reversal of MRP1-mediated doxorubicin resistance, pilot screen, H69AR cells, doxorubicin co-treatment (AID 601;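 active = viability loss from added drug above about 55%, and viability with drug at most 40%, in both replicates, limit read from the data, passing the limit was not always enough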). The note with it: CellTiter-Glo, 72 h, at 10 µM; for differential viability (reversal): stronger effect = higher value.
Assay [7] is described as follows: 384-well plate pilot, post-Golgi transport modulator project, inhibition of yeast transport mutant growth (AID 636; in the data active = inhibition above about 31%). To be noted: absorbance 615 nm, about 18 h, stronger effect = higher value.
A short description of assay [8]: growth suppression of yeast trafficking mutant, preliminary HTS, modulators of trafficking downstream of Golgi apparatus project, 1536-format plate, OD 615 nm (AID 637; in the data active = inhibition above about 30%). To be noted: yeast transport mutant growth, absorbance 615 nm, 18 h; stronger effect = higher value.
The mark [9] stands for this setting: H69AR cells + 2 uM doxorubicin, measured here: viability with 2 uM doxorubicin, stronger effect = lower value.
[10] abbreviates: H69AR cells, compound alone cytotoxicity.

Calls of active or inactive are those of the source.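 The calls were made as follows, unless noted: active = viability at or under a set limit in both replicates, limit being median viability minus 3 SD (cut at about 48% in these data, passing the limit was not always enough); inconclusive = at or under the limit in just one replicate; inactive = at or above the limit in both replicates.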

We go through 14 compounds from PubChem BioAssay.

Sequence of Receptor tyrosine-protein kinase erbB-2 (Homo sapiens) (P04626 whole entry, looked up): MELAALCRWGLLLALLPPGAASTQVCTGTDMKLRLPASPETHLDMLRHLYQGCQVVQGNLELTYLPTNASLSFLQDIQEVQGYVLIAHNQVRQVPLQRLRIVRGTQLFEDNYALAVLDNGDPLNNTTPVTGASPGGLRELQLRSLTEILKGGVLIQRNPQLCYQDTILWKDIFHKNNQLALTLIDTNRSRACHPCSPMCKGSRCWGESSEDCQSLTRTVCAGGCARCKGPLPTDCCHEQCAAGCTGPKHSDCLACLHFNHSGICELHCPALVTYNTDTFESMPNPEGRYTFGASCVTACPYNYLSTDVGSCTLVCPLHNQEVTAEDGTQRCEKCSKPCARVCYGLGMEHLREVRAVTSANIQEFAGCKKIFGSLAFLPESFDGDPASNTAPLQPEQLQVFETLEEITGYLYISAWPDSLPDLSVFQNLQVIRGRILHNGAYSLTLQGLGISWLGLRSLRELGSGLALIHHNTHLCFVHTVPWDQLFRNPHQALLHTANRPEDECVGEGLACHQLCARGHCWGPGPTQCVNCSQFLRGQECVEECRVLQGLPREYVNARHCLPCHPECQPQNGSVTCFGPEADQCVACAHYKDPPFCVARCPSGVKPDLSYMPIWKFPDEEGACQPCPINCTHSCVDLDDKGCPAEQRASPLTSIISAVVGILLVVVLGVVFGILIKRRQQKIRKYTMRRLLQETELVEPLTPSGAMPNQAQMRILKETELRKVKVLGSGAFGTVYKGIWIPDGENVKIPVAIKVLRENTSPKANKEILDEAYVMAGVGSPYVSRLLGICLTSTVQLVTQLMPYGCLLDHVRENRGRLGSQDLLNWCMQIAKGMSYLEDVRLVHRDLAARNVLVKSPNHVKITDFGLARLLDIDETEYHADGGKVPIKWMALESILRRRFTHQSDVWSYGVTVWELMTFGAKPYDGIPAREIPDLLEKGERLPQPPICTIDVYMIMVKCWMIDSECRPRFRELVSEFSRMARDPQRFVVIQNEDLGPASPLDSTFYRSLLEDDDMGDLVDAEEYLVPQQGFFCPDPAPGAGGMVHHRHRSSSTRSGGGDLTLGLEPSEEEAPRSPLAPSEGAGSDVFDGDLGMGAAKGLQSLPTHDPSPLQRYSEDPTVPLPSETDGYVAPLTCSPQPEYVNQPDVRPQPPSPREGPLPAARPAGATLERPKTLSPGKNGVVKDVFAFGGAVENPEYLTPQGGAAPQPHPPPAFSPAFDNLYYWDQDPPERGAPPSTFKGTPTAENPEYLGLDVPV

Turning to `CC1=Nn2c(nnc2-c2cc(-c3ccccc3)n[nH]2)SC1`, the viability in assay [1] is 97.5%; in assay [3], 97.5% (inactive); in assay [4], 94.3% (inactive); in assay [5] it was 91.4% (inactive); in assay [6] (setting [9]) it was 84.4%; in assay [6] (setting [10]), 91.4%. In assay [2], the Her2 level is 78% (inactive). In addition, in assay [6] (H69AR cells + 2 uM doxorubicin), the differential viability (reversal) was 7.02% (inactive). Besides, the inhibition in assay [7] is -3.47% (inactive); in assay [8] it was 7.05% (inactive).

Consider `Cc1ccc(S(=O)(=O)N2CCCC(C(=O)NC3=NCCS3)C2)cc1` (stereo not given), for which the viability in assay [1] is 97.5%; in assay [3], 97.5% (inactive); in assay [4], 83% (inactive); in assay [5], 91.8% (inactive); in assay [6] (setting [9]) it was 85.4%; in assay [6] (setting [10]) it was 91.8%. Moreover, in assay [2], the Her2 level is 78.5% (inactive). Also, the differential viability (reversal) in assay [6] (H69AR cells + 2 uM doxorubicin) was 6.39% (inactive). Moreover, the inhibition in assay [7] was -6.67% (inactive); in assay [8] it was 2.62% (inactive).

With `O=C(Cc1c(F)cccc1Cl)Nc1ccncc1`, the viability in assay [1] is 92%; in assay [3], 92% (inactive); in assay [4], 97.5% (inactive); in assay [5], 86.4% (inactive); in assay [6] (setting [9]), 91.9%; in assay [6] (setting [10]) it was 86.4%. For the same compound, the Her2 level in assay [2] was 91.5% (inactive). Also, in assay [6] (H69AR cells + 2 uM doxorubicin), the differential viability (reversal) was -5.46% (inactive). Moreover, the inhibition in assay [7] is -5.2% (inactive); in assay [8] it was -0.48% (inactive).

With `OC(CCN1CCOCC1)(c1ccc(Cl)cc1)C1CCCCC1` (stereo not given), the viability in assay [1] was 82.5%; in assay [3], 82.5% (inactive); in assay [4], 99.6% (inactive); in assay [5], 82% (inactive); in assay [6] (setting [9]) it was 85.7%; in assay [6] (setting [10]), 82%. Also, the Her2 level in assay [2] was 102% (inactive). Further, the differential viability (reversal) in assay [6] (H69AR cells + 2 uM doxorubicin) is -3.7% (inactive). In addition, the figures for the inhibition in assay [7] and in assay [8] were -0.4% (inactive) and 21.5% (inactive), respectively.

Regarding `Cc1cc2nc3c(nc2cc1C)C1(C(=O)O)CCC3(C)C1(C)C` (stereo not given), the viability is 103% in assay [1]; 103% (inactive) in assay [3]; 99.9% (inactive) in assay [4]; 95.3% (inactive) in assay [5]; 96.1% in assay [6] (setting [9]); 95.3% in assay [6] (setting [10]). The Her2 level in assay [2] is 95.5% (inactive). Further, in assay [6] (H69AR cells + 2 uM doxorubicin), the differential viability (reversal) is -0.805% (inactive). Also, the inhibition was 0% (inactive) in assay [7] and -2.3% (inactive) in assay [8].

As to `O=C(C1CCCO1)N1CCN(Cc2nc3ccccc3c(=O)[nH]2)CC1` (stereo not given), the viability is 91.5% in assay [1]; 91.5% (inactive) in assay [3]; 96.3% (inactive) in assay [4]; 94.9% (inactive) in assay [5]; 105% in assay [6] (setting [9]); 94.9% in assay [6] (setting [10]). Besides, in assay [2], the Her2 level is 92% (inactive). The differential viability (reversal) in assay [6] (H69AR cells + 2 uM doxorubicin) was -10% (inactive). The inhibition in assay [7] was -7.16% (inactive); in assay [8], 0.16% (inactive).

With `O=C(Cn1c(=O)n(Cc2ccc3c(c2)OCO3)c(=O)c2ccccc21)N1CCCc2ccccc21`, the viability in assay [1] was 87.5%; in assay [3], 87.5% (inactive); in assay [4] it was 66.5% (inactive); in assay [5], 82.2% (inactive); in assay [6] (setting [9]) it was 78.3%; in assay [6] (setting [10]) it was 82.2%. Also, the Her2 level in assay [2] is 80.5% (inactive). Also, in assay [6] (H69AR cells + 2 uM doxorubicin), the differential viability (reversal) is 3.96% (inactive). Further, the inhibition in assay [7] is -0.39% (inactive); in assay [8], 1.8% (inactive).

On to `CCOC(=O)CSC1=Nc2ccccc2C2=NC(CC(=O)NCc3ccc(OC)cc3)C(=O)N12` (stereo not given), for which the viability was 117% in assay [1]; 117% (inactive) in assay [3]; 83% (inactive) in assay [4]; 99.7% (inactive) in assay [5]; 97.3% in assay [6] (setting [9]); 99.7% in assay [6] (setting [10]). In assay [2], the Her2 level was 89% (inactive). In addition, the differential viability (reversal) in assay [6] (H69AR cells + 2 uM doxorubicin) is 2.4% (inactive). Further, the inhibition was -4.21% (inactive) in assay [7] and -1.27% (inactive) in assay [8].

With `CN1C(=O)C(CC(=O)N2CCN(C(c3ccccc3)c3ccccc3)CC2)N(C)C1=O` (stereo not given), the viability in assay [1] is 90.5%; in assay [3], 90.5% (inactive); in assay [4] it was 89.1% (inactive); in assay [5], 81.9% (inactive); in assay [6] (setting [9]), 95.9%; in assay [6] (setting [10]), 81.9%. Besides, the Her2 level in assay [2] is 83% (inactive). For the same compound, the differential viability (reversal) in assay [6] (H69AR cells + 2 uM doxorubicin) was -14% (inactive). Besides, the inhibition in assay [7] was 0.26% (inactive); in assay [8], -3.67% (inactive).

As to `Cc1cc(NC(=O)COC(=O)C2COc3ccccc3O2)no1` (stereo not given), the viability is 110% in assay [1]; 110% (inactive) in assay [3]; 104% (inactive) in assay [4]; 96.7% (inactive) in assay [5]; 85.7% in assay [6] (setting [9]); 96.7% in assay [6] (setting [10]). Also, the Her2 level in assay [2] was 95.5% (inactive). Further, in assay [6] (H69AR cells + 2 uM doxorubicin), the differential viability (reversal) is 11% (inactive). Besides, the figures for the inhibition in assay [7] and in assay [8] were -4.61% (inactive) and -5% (inactive), respectively.

`Cc1cc(NS(=O)(=O)c2ccccc2)n(-c2ccccc2)n1`: the viability in assay [1] was 106%; in assay [3], 106% (inactive); in assay [4], 85.2% (inactive); in assay [5], 96.2% (inactive); in assay [6] (setting [9]) it was 98.6%; in assay [6] (setting [10]) it was 96.2%. Further, in assay [2], the Her2 level is 95.5% (inactive). Besides, the differential viability (reversal) in assay [6] (H69AR cells + 2 uM doxorubicin) was -2.34% (inactive). For the same compound, the inhibition in assay [7] is -4.13% (inactive); in assay [8], 2.1% (inactive).

On to `CCCCCc1c(C)nc(Nc2nc(C)c3cc(OC)ccc3n2)[nH]c1=O`, for which the viability in assay [1] was 92.5%; in assay [3], 92.5% (inactive); in assay [4] it was 55.2% (inactive); in assay [5], 78% (inactive); in assay [6] (setting [9]), 55.7%; in assay [6] (setting [10]), 78%. Also, the Her2 level in assay [2] is 85.5% (inactive). Also, the differential viability (reversal) in assay [6] (H69AR cells + 2 uM doxorubicin) was 22.3% (inactive). Moreover, the values for the inhibition in assay [7] and in assay [8] were -7.7% (inactive) and 11.1% (inactive), respectively.

On to `COc1ccccc1NC(=O)NC1(C(=O)N2CCC(O)CC2)CCCCC1`, for which the viability in assay [1] is 103%; in assay [3] it was 103% (inactive); in assay [4] it was 99.2% (inactive); in assay [5], 114% (inactive); in assay [6] (setting [9]) it was 109%; in assay [6] (setting [10]), 114%. Further, the Her2 level in assay [2] is 97% (inactive). The differential viability (reversal) in assay [6] (H69AR cells + 2 uM doxorubicin) was 4.86% (inactive). Besides, the inhibition in assay [7] is -3.9% (inactive); in assay [8] it was -4.13% (inactive).

With `CCN1C(=O)CC(C(=O)Nc2ccc(F)cc2)SC1=Nc1ccc2c(c1)OCO2` (stereo not given), the viability in assay [1] was 136%; in assay [3], 136% (inactive); in assay [4], 79.7% (inactive); in assay [5], 86.4% (inactive); in assay [6] (setting [9]), 80.4%; in assay [6] (setting [10]) it was 86.4%. Besides, the Her2 level in assay [2] was 97% (inactive). Further, the differential viability (reversal) in assay [6] (H69AR cells + 2 uM doxorubicin) is 6.02% (inactive). Further, the inhibition was -2.53% (inactive) in assay [7] and -1.61% (inactive) in assay [8].

The viability is a read-out of living cells in per cent, often relative to untreated cells. The inhibition is the drop in the measured response relative to a control, in per cent.
